Among the data in ChEMBL document CHEMBL1221179, “An shRNA barcode screen provides insight into cancer cell vulnerability to MDM2 inhibitors” (2006) are Activity values, retold here.

Test [1] has as its system MCF7. In words: Induction of cell cycle arrest in human MCF7 cells transfected with p53-targeting iRNA-based shRNA at 4 uM after 14 days by BrdU incorporation assay. It is filed as functional.
For test [2], the system named is MCF7. In words: Induction of cell cycle arrest in human MCF7 cells transfected hnRNPK-targeting iRNA-based shRNA at 4 uM after 14 days by BrdU incorporation assay. It is filed as functional. Background: Uptake of a labelled nucleoside into DNA is a usual measure of proliferation.
For test [3], the system named is MCF7. In words: Antiproliferative activity against human MCF7 cells at 4 uM after 14 days by coomassie staining. It is filed as functional, cell-based. In short, it runs like this: (§1)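 Retrovirally transduced shRNA (GFP control, p53, or two independent 53BP1 hairpins in pRETROSUPER); cells grown in DMEM with 10% fetal calf serum at 37 °C, 5% CO2; left untreated or given 4 µM nutlin-3 for 14 days; cell density shown by Coomassie staining, morphology inspected.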

In test [4] the test system is MCF7. In words: Antiproliferative activity against human MCF7 cells assessed as appearance of flattened phenotype at 4 uM after 14 days by coomassie staining. The test is classed as functional, cell-based. In short, it runs like this: as §1
Test [5] deals with MCF7. In words: Antiproliferative activity against human MCF7 cells transfected with p53-targeting iRNA-based shRNA assessed as effect on cellular morphology at 4 uM after 14 days by coomassie staining. It is filed as functional, cell-based. In short, it runs like this:
as §1

Another test relates to A549. In words: Antiproliferative activity against human A549 cells transfected with 53BP1-targeting iRNA-based shRNA assessed as effect on cellular morphology at 4 uM after 14 days by coomassie staining. The test is classed as functional, cell-based. The procedure, abridged: as §1
For test [6], the system named is MCF7. In words: Induction of cell cycle arrest in human MCF7 cells p53-targeting iRNA-based shRNA assessed as accumulation at S phase at 4 uM after 48 hrs by BrdU incorporation assay. It is filed as functional. The procedure, abridged:
(§2)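 MCF-7 carrying shRNA against GFP (control), p53 or 53BP1, untreated or given 4 µM nutlin-3 for 48 h; 10 µM BrdU pulse 30 min before harvest; ethanol fixation, HCl-Triton permeabilization, borate neutralization; anti-BrdU plus FITC secondary, propidium iodide with RNase; 10,000 cells per sample by flow cytometry; S-phase percentage = BrdU-positive fraction.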

The test system of test [7] is MCF7. In words: Induction of cell cycle arrest in human MCF7 cells 53BP1-targeting iRNA-based shRNA assessed as accumulation at S phase at 4 uM after 48 hrs by BrdU incorporation assay. The test is classed as functional. The procedure, abridged:
as §2

In test [8] the test system is MCF7. In words: Induction of p53 expression in human MCF7 cells transfected with 53BP1-targeting iRNA-based shRNA by Western blot analysis. The test is classed as functional, cell-based. In short, it runs like this:
(§3)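 MCF-7 expressing GFP control shRNA or either of two 53BP1 shRNAs; lysates immunoblotted for 53BP1, p53 (DO-1), p21 (C19) and MDM2 (2A10, SMP14) after SDS-PAGE transfer to nitrocellulose.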
In general terms: A western blot detects proteins with antibodies after separation by electrophoresis.

For test [9], the system named is MCF7. In words: Induction of p53 expression in human MCF7 cells by Western blot analysis. The test is classed as functional, cell-based. In short, it runs like this:
as §3

For test [10], the system named is MCF7. In words: Induction of CDKN1A gene expression in human MCF7 cells transfected with 53BP1-targeting iRNA-based shRNA by Western blot analysis. It is filed as functional, cell-based. The procedure, abridged:
as §3

Test [11] concerns MCF7. In words: Induction of p53 expression in human MCF7 cells assessed as increase in p21CIP1 level after 18 hrs by Western blot method in presence of 2.5 mM caffeine. The test is classed as functional, cell-based. In short, it runs like this: (§4)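 MCF-7 pretreated 12 h with 2.5 mM caffeine (or not), then exposed to increasing nutlin-3 concentrations for 18 h; lysates run on SDS-PAGE, blotted to nitrocellulose and probed for p53 (DO-1) and p21 (C19).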

Test [12] concerns MCF7. In words: Induction of p53 accumulation in human MCF7 cells after 18 hrs by Western blot analysis in presence of 2.5 mM caffeine. It is filed as functional, cell-based. The procedure, abridged: as §4
Test [13] relates to BJ. In words: Induction of p21CIP1 expression in irradiated human BJ cells at 3 uM by Western blot analysis. It is filed as functional, cell-based. In short, it runs like this: (§5)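 Normal BJ fibroblasts, with or without 2 Gy irradiation, treated with increasing nutlin-3 concentrations; SDS-PAGE and nitrocellulose immunoblot for p53 stabilization and p21 induction.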
The test system of test [14] is MCF7. In words: Induction of apoptosis in human MCF7 cells transfected with p53-targeting iRNA-based shRNA at 4 uM after 14 days by BrdU incorporation assay. It is filed as functional, cell-based.
The test system of test [15] is MCF7. In words: Antiproliferative activity against human MCF7 cells transfected with 53BP1-targeting iRNA-based shRNA assessed as effect on cellular morphology at 4 uM after 14 days by coomassie staining. The test is classed as functional, cell-based. In short, it runs like this:
as §1

The subject of test [16] is MCF7. In words: Induction of apoptosis in human MCF7 cells co-transfected with 53BP1-targeting iRNA-based shRNA at 4 uM after 14 days by BrdU incorporation assay. It is filed as functional, cell-based.
Test [17] concerns BJ. In words: Induction of p21 expression in irradiated human BJ cells at 3 uM by Western blot analysis. It is filed as functional, cell-based. The procedure, abridged: as §5
The subject of test [18] is MCF7. In words: Induction of cell cycle arrest in human MCF7 cells transfected with 53BP1-targeting iRNA-based shRNA at 4 uM after 48 hrs by BrdU incorporation assay.

The source made the active and inactive calls. The rule behind the calls is not given here.

In the case of `COc1ccc(C2=N[C@@H](c3ccc(Cl)cc3)[C@@H](c3ccc(Cl)cc3)N2C(=O)N2CCNC(=O)C2)c(OC(C)C)c1` [NUTLIN-3], the outcome in the test with MCF7 [1], in the test with MCF7 [2], in the test with MCF7 [3], with MCF7 [4], in the test on MCF7 [8] and in the test on MCF7 [9] was Active. For the same compound, the outcome in the test on MCF7 [12], in the test on BJ [13], with BJ [17] and with MCF7 [18] was Active. For the same compound, the result in the test on MCF7 [5], in the test with A549, in the test on MCF7 [10], with MCF7 [11], in the test on MCF7 [14] and in the test on MCF7 [15] was inactive. Also, the result in the test with MCF7 [16] was inactive. In addition, the Activity with MCF7 [6] amounted to 29%; with MCF7 [7], 17%.
